Measurements as given in ChEMBL document CHEMBL1671641, “1,5-benzodiazepines, a novel class of hepatitis C virus polymerase nonnucleoside inhibitors” (Antimicrob Agents Chemother, 2008).

Key:
Hepatitis C virus [1] = assay: Inhibition of Hepatitis C virus 1b J4 recombinant NS5B Cdelta 21 RNA dependent RNA polymerase overexpressed in Escherichia coli BL21 (DE3); parameters: species or system Hepatitis C virus subtype 1b
Hepatitis C virus [2] = assay: Antiviral activity against Hepatitis C virus 1b infected in human HuH7 cells assessed as inhibition of viral replication after 3 days by luciferase reporter assay; format: functional, organism-based, Hepacivirus hominis, genotype 1b, Huh-7
In short: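 HCV 1b subgenomic luciferase reporter replicon (clone ET) cells, 2,500 per well, were exposed to a nine-point 1/4 dilution series for 3 days. Replication was read as luciferase activity. Values are means ± SD from 2 to 23 independent experiments run in quadruplicate.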

[3] = (§1) Cytotoxicity against LTR-Luc transfected human MT4 cells […] after 3 days by ATPLite assay; format: cell-based
[4] = Cytotoxicity against CMV-Luc transfected human HuH7 cells after 5 days; format: cell-based, Huh-7; details: for CC50 at 120 h: CMV-Luc transfected HuH7 cells; for CC50: huh-7, 120 h, 120 h
MT4 = assay: as §1; format: cell-based; details: mt4, 72 h, 72 h
Hepatitis C virus [5] = assay: Inhibition of Hepatitis C virus 1b J4 recombinant NS5B Cdelta 21 RNA dependent RNA polymerase overexpressed in Escherichia coli BL21 (DE3) by RdRp primer-dependent transcription assay; parameters: species or system Hepatitis C virus subtype 1b
Hepatitis C virus [6] = assay: Inhibition of Hepatitis C virus 1b J4 recombinant NS5B Cdelta 21 RNA dependent RNA polymerase overexpressed in Escherichia coli BL21 (DE3) assessed as [alpha-33P]UTP incorporation by RdRp primer-independent transcription assay; parameters: species or system Hepatitis C virus subtype 1b
In short: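 De novo (primer-independent) RdRp assay: 190 nM NS5BΔ21 (1b J4) with 86 nM HCV 3′ UTR template RNA, 0.5 mM each ATP/GTP/CTP, 10 μM UTP plus [α-³³P]UTP, in 20 mM Tris-HCl pH 7.5, 1 mM DTT, 5 mM MgCl₂, 20 mM NaCl. Incubated 2 h at room temperature, stopped with EDTA/tRNA, TCA-precipitated on filters, and scintillation-counted. Quadruplicate.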

Hepatitis C virus [7] = assay: Ratio of EC50 for Hepatitis C virus 796 infected in HuH7 cells to EC50 for Hepatitis C virus 796 harboring NNI P495L mutant site in NS5B infected in HuH7 cells; format: functional, Hepacivirus hominis, Huh-7
In short: (§2)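 NS5B NNI-site mutations were introduced into the genotype 1b ET subgenomic luciferase replicon by site-directed mutagenesis. RNA was made by in vitro transcription and tested in a transient-replication assay.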

Hepatitis C virus [8] = assay: Ratio of EC50 for Hepatitis C virus 796 infected in HuH7 cells to EC50 for Hepatitis C virus 796 harboring NNI M423T mutant site in NS5B infected in HuH7 cells; format: functional, Hepacivirus hominis, Huh-7; in short: as §2
Hepatitis C virus [9] = assay: Ratio of EC50 for Hepatitis C virus 796 infected in HuH7 cells to EC50 for Hepatitis C virus 796 harboring NNI M414Q mutant site in NS5B infected in HuH7 cells; format: functional, Hepacivirus hominis, Huh-7; in short: as §2
Hepatitis C virus [10] = assay: Ratio of EC50 for Hepatitis C virus 796 infected in HuH7 cells to EC50 for Hepatitis C virus 796 harboring NNI Y448A mutant site in NS5B infected in HuH7 cells; format: functional, Hepacivirus hominis, Huh-7; in short: as §2
Hepatitis C virus [11] = assay: Ratio of EC50 for Hepatitis C virus 796 infected in HuH7 cells to EC50 for Hepatitis C virus 796 harboring NNI H95R mutant site in NS5B infected in HuH7 cells; format: functional, Hepacivirus hominis, Huh-7; in short: as §2
Hepatitis C virus [12] = assay: Ratio of EC50 for Hepatitis C virus 796 infected in HuH7 cells to EC50 for Hepatitis C virus 796 harboring NNI C316Y mutant site in NS5B infected in HuH7 cells; format: functional, Hepacivirus hominis, Huh-7; in short: as §2

## CC(=O)N1c2ccccc2NC2=C(C(=O)CC(C)(C)C2)C1c1ccc(OCc2ccccc2)cc1 (stereo in doubt; 3)
Hepatitis C virus [1]
  IC50: 3 µM
Hepatitis C virus [2]; huh-7
  EC50: 5.8 µM
[3]
  CC50 at 72 h: 32 µM
[4]
  CC50 at 120 h: 32 µM

## CC(=O)N1c2ccccc2NC2=C(C(=O)CC(C)(C)C2)C1c1ccc(OCc2ccccc2)cc1 (single isomer, unassigned; 3a)
Hepatitis C virus [2]; huh-7
  EC50: 15.3 µM
MT4
  CC50: 22.2 µM
[4]
  CC50: 19.2 µM
Hepatitis C virus [5]
  IC50: 1 µM
Hepatitis C virus [6]
  IC50: 0.54 µM

## CC(=O)N1c2ccccc2NC2=C(C(=O)CC(C)(C)C2)C1c1ccc(OCc2ccccc2)cc1Cl (stereo in doubt; 5)
[3]
  CC50 at 72 h: 16.7 µM
[4]
  CC50 at 120 h: 35.5 µM

## CC(=O)N1c2ccccc2NC2=C(C(=O)CC(C)(C)C2)C1c1ccc(OCc2ccccc2)c(Cl)c1 (single isomer, unassigned; 4b)
Hepatitis C virus [2]; huh-7
  EC50: 0.6 µM
MT4
  CC50: 12.9 µM
[4]
  CC50: 21.2 µM
Hepatitis C virus [5]
  IC50: 35.9 µM
Hepatitis C virus [6]
  IC50: > 32 µM

## CC(C)C[C@@]1(C(=O)O)C[C@H](C#N)[C@H](c2nccs2)N1C(=O)c1ccc(C(C)(C)C)cc1 [ACYL PYRROLIDINE]
Hepatitis C virus [7]
  fold change (FC): 10
Hepatitis C virus [8]
  fold change (FC): 10
Hepatitis C virus [9]
  fold change (FC): 10
Hepatitis C virus [10]
  fold change (FC): 10
Hepatitis C virus [11]
  fold change (FC): 10
Hepatitis C virus [12]
  fold change (FC): 10

## c1ccc2occc2c1 [BENZOFURAN]
Hepatitis C virus [7]
  fold change (FC): 10
Hepatitis C virus [8]
  fold change (FC): 10
Hepatitis C virus [9]
  fold change (FC): 10
Hepatitis C virus [10]
  fold change (FC): 10
Hepatitis C virus [11]
  fold change (FC): 10
Hepatitis C virus [12]
  fold change (FC): 10

## CC(=O)N1c2cccc(O)c2NC2=C(C(=O)CC(C)(C)C2)C1c1ccc(OCc2ccccc2)cc1Cl (stereo in doubt; 7)
Hepatitis C virus [2]; Hepatitis C virus, genotype 1b, Huh-7, 72 h
  EC50: 1.43 µM
[3]
  CC50 at 72 h: 17.8 µM
[4]
  CC50 at 120 h: 13.4 µM

## CC(=O)N1c2ccccc2NC2=C(C(=O)CC(C)(C)C2)C1c1ccc(OCc2ccccc2)c(Cl)c1 (stereo in doubt; 4)
Hepatitis C virus [2]; huh-7
  EC50: 2.2 µM
[3]
  CC50 at 72 h: 22.1 µM
[4]
  CC50 at 120 h: 40.2 µM

## CC(=O)N1c2ccccc2NC2=C(C(=O)CC(C)(C)C2)C1c1ccc(OCc2ccccc2)cc1Cl (single isomer, unassigned; 5a)
Hepatitis C virus [2]; huh-7
  EC50: 9.3 µM
MT4
  CC50: 19.5 µM
[4]
  CC50: 49 µM
Hepatitis C virus [5]
  IC50: 0.33 µM

## c1ccc2[nH]ccc2c1 [INDOLE]
Hepatitis C virus [7]
  fold change (FC): 10
Hepatitis C virus [8]
  fold change (FC): 10
Hepatitis C virus [9]
  fold change (FC): 10
Hepatitis C virus [10]
  fold change (FC): 10
Hepatitis C virus [11]
  fold change (FC): 10
Hepatitis C virus [12]
  fold change (FC): 10

## CC(C)N(c1cc(-c2ccccc2)sc1C(=O)O)C(=O)[C@H]1CC[C@H](C)CC1
Hepatitis C virus [7]
  fold change (FC): 10
Hepatitis C virus [8]
  fold change (FC): 10
Hepatitis C virus [9]
  fold change (FC): 10
Hepatitis C virus [10]
  fold change (FC): 10
Hepatitis C virus [11]
  fold change (FC): 10
Hepatitis C virus [12]
  fold change (FC): 10

## CC(=O)N1c2ccccc2NC2=C(C(=O)CC(C)(C)C2)C1c1ccc(OCc2ccccc2)cc1Cl (single isomer, unassigned; 5b)
Hepatitis C virus [2]; huh-7
  EC50: 3.9 µM
MT4
  CC50: 17.3 µM
[4]
  CC50: 53.7 µM
Hepatitis C virus [5]
  IC50: 83.1 µM

## CC(=O)N1c2ccccc2NC2=C(C(=O)CC(C)(C)C2)C1c1ccc(OCc2ccccc2)cc1 (single isomer, unassigned; 3b)
Hepatitis C virus [2]; huh-7
  EC50: 2 µM
MT4
  CC50: 18.3 µM
[4]
  CC50: 19.7 µM
Hepatitis C virus [5]
  IC50: 86.7 µM
Hepatitis C virus [6]
  IC50: 79.1 µM
